Measured values reported in ChEMBL document CHEMBL3351998, “Discovery of potent and specific dihydroisoxazole inhibitors of human transglutaminase 2” (J Med Chem, 2014).

Assays:
[1] = biological target: T1, Protein-glutamine gamma-glutamyltransferase K (Homo sapiens) (UniProt P22735); test: Inhibition of human transglutaminase 1 using ((benzyloxy)carbonyl)-L-glutaminyl-L-serine peptide substrate assessed as Kinh/Ki ratio by GDH coupled assay
T1 sequence (whole entry): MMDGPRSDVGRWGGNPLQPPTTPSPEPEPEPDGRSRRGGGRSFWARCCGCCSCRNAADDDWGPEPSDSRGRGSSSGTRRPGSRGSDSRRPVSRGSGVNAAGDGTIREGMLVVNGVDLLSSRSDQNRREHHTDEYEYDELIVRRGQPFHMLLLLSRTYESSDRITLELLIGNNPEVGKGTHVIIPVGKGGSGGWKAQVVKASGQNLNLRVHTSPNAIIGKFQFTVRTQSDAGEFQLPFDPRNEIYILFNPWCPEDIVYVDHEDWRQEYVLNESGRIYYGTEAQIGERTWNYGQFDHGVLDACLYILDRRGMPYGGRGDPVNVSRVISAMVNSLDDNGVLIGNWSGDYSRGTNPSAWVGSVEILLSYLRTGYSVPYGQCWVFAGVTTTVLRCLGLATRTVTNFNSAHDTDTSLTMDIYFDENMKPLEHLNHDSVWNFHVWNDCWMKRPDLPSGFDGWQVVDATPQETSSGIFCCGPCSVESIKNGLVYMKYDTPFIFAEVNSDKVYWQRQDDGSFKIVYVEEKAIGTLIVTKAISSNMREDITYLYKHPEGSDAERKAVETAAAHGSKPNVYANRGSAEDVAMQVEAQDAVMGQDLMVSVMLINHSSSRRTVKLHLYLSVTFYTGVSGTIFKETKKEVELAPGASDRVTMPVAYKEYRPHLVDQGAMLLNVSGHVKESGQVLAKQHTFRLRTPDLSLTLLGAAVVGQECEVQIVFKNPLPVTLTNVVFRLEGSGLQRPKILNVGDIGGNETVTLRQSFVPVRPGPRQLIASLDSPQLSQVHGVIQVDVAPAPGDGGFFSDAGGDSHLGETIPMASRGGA
In short: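 Recombinant His-tagged human TG1 from E. coli Rosetta 2 pLysS, final ~0.37 μM, in 200 mM MOPS pH 7.2, 5 mM CaCl2, 10 mM α-ketoglutarate, 300 μM NADH, 36 U/mL GDH. Z-Gln-Ser at 20/40 mM. Inhibitors typically at 100/33.3/11.1/3.7 μM (1% DMSO), added after ≥5 min enzyme pre-equilibration. NADH loss read at 340 nm; progress curves fitted to exponential decay, kinh/Ki from irreversible model.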

[2] = biological target: T2, Protein-glutamine gamma-glutamyltransferase 2 (Mus musculus) (UniProt P21981); test: Inhibition of mouse transglutaminase 2 using ((benzyloxy)carbony l)-L-glutaminylglycine peptide substrate assessed as Kinh/Ki ratio by GDH coupled assay
T2 sequence (whole entry): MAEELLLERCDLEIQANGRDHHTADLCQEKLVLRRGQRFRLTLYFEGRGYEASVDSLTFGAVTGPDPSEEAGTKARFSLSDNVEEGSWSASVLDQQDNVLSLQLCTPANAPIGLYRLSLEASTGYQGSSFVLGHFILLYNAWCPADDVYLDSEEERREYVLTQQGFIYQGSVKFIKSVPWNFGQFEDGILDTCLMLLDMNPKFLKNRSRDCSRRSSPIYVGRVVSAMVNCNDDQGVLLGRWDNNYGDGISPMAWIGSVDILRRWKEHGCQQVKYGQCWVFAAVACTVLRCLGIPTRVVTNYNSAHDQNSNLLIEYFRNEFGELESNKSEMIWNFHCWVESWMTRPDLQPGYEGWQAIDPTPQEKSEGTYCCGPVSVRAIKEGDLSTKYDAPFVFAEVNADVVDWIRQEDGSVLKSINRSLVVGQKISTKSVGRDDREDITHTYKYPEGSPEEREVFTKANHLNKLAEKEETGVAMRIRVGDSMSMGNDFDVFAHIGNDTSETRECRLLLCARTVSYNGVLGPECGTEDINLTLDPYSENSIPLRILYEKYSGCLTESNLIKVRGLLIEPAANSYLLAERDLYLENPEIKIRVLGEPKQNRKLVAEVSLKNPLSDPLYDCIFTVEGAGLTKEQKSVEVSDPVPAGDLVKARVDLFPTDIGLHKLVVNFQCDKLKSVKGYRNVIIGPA
In short: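 Human TG2 (V224G variant) or codon-optimized murine TG2, E. coli-expressed, final ~0.34 and 0.22 μM respectively. Buffer: 200 mM MOPS pH 7.2, 5 mM CaCl2, 10 mM α-ketoglutarate, 300 μM NADH, 36 U/mL bovine GDH. Z-Gln-Gly at 10/20 mM. Inhibitors typically at 100/33.3/11.1/3.7 μM, 1% DMSO, added after ≥5 min pre-equilibration. A340 progress curves fitted to exponential decay; kinh/Ki from irreversible inhibition model.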

[3] = biological target: T3, Coagulation factor XIII A chain (Homo sapiens) (UniProt P00488); test: Inhibition of human factor 13a using QEQVSPLSLLK peptide substrate assessed as Kinh/Ki ratio by GDH coupled assay
T3 sequence (whole entry): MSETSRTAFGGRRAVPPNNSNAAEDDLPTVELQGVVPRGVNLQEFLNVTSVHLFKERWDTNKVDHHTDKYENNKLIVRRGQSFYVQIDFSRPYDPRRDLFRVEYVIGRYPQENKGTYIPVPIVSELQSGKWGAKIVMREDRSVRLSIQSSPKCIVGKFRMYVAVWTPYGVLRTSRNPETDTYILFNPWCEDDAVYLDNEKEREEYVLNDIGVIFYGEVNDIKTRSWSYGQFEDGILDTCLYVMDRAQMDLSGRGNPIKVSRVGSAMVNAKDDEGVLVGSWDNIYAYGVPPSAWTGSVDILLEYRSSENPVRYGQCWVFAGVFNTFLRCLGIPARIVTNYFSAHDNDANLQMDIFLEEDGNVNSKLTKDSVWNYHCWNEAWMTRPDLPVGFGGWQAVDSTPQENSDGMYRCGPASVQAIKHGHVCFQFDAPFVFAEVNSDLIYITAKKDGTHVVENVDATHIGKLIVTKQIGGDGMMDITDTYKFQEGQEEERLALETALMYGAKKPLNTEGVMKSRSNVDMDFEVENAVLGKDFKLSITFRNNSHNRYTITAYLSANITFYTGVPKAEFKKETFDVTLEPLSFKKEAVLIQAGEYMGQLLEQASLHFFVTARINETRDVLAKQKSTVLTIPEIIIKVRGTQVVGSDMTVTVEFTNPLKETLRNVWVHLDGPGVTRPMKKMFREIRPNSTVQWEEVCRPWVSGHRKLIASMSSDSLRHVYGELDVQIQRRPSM

SMILES | Ratio [1] | Ratio [2] | Ratio [3]
O=C(NC[C@@H]1CC(Br)=NO1)[C@@H]1C[C@@H](c2ccccc2)CN1C(=O)OCc1cnc2ccccc2c1 | 66.3 | 1.5 | 25.4
O=C(NC[C@@H]1CC(Br)=NO1)[C@@H]1C[C@@H](OCc2ccccc2)CN1C(=O)OCc1cnc2ccccc2c1 | 5.8 | 0.5 | 15.5
O=C(NC[C@@H]1CC(Br)=NO1)[C@@H]1CCCN1C(=O)OCc1cnc2ccccc2c1 | 13.2 | 0.5 | 8.3
O=C(NC[C@@H]1CC(Br)=NO1)[C@@H]1C[C@@H](O)CN1C(=O)OCc1cnc2ccccc2c1 | 4.8 | 0.5 | 11.1
O=C(NC[C@@H]1CC(Br)=NO1)[C@@H]1C[C@H](F)CN1C(=O)OCc1cnc2ccccc2c1 | 6 | 0.43 | 7

More lines, now with the values ahead:

Ratio [1] | Ratio [2] | Ratio [3] | SMILES
20 | 0.68 | 10.6 | O=C(N[C@@H]1C[C@@H](C(=O)NC[C@@H]2CC(Br)=NO2)N(C(=O)OCc2cnc3ccccc3c2)C1)c1cccnc1
90.7 | 1.4 | 38.7 | O=C(NC[C@@H]1CC(Br)=NO1)[C@@H]1C[C@@H](c2ccc(O)cc2)CN1C(=O)OCc1cnc2ccccc2c1
31.3 | 1.3 | 9.4 | O=C(N[C@@H]1C[C@@H](C(=O)NC[C@@H]2CC(Br)=NO2)N(C(=O)OCc2cnc3ccccc3c2)C1)c1ccc(O)cc1
